Consider 6 compounds from ChEMBL document CHEMBL2321836, “Discovery of novel Trypanosoma brucei phosphodiesterase B1 inhibitors by virtual screening against the unliganded TbrPDEB1 crystal structure” (J Med Chem, 2013).

As a reminder, the IC50 is the concentration needed to halve the response being measured. A high value points to weaker potency.

The target in experiment [1] is 3',5'-cyclic-AMP phosphodiesterase 4B (Homo sapiens, UniProt Q07343). The experiment can be described thus: Inhibition of human full length PDE4B expressed in insect SF21 cells using cAMP as substrate by scintillation proximity assay. The method in brief: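 Full-length enzyme harvested by sonication of supernatants of overexpressing Sf21 cells. Scintillation proximity assay with 0.5 μM cAMP substrate. Enzyme level set so that <20% of cAMP was consumed. Blanks used denatured protein. Run in at least duplicate. IC50 obtained by a one-site competitive binding fit, with curves assumed to plateau at 100% inhibition.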
Background: SPA uses beads or plates that emit light when radiolabelled molecules are held near them.

In experiment [2] the target is T1, Class 1 phosphodiesterase PDEB1 (Trypanosoma brucei, UniProt Q8WQX9).
T1 sequence (Q8WQX9 whole entry): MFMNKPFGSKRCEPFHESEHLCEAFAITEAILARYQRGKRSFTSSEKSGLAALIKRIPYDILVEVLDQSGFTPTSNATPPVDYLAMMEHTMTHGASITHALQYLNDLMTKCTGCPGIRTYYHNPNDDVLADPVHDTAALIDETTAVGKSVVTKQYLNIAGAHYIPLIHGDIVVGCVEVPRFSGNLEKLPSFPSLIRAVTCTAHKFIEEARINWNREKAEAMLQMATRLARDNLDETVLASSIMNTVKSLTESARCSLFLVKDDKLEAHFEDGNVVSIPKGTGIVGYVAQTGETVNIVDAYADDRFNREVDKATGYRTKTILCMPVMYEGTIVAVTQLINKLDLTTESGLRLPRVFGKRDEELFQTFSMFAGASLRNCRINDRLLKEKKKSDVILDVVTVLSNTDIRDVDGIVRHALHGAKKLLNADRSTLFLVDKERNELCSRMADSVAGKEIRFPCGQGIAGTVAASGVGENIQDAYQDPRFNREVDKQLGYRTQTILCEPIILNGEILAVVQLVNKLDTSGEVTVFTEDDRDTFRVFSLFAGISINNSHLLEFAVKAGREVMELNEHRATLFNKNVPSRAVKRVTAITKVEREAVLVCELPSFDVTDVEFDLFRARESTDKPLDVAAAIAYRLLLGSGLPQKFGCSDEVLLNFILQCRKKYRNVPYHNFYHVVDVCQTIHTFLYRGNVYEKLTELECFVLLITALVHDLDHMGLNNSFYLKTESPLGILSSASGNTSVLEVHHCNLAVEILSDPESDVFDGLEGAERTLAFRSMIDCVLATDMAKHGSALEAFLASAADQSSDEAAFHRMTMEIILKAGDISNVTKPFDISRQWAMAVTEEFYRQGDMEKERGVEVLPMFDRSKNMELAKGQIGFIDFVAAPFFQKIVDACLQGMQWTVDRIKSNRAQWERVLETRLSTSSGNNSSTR
The experiment can be described thus: Inhibition of Trypanosoma brucei full length PDEB1 expressed in insect SF21 cells using cAMP as substrate by scintillation proximity assay. The method in brief:
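Full-length enzyme harvested by sonication of supernatants of overexpressing Sf21 cells. Scintillation proximity assay with 0.5 μM cAMP substrate. Enzyme level set so that <20% of cAMP was consumed. Blanks used denatured protein. Run in at least duplicate.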

Experiment [3] can be described thus: Selectivity ratio of IC50 for Trypanosoma brucei PDEB1 to IC50 for human PDE4B.

Chain of 3',5'-cyclic-AMP phosphodiesterase 4B (Q07343 whole entry): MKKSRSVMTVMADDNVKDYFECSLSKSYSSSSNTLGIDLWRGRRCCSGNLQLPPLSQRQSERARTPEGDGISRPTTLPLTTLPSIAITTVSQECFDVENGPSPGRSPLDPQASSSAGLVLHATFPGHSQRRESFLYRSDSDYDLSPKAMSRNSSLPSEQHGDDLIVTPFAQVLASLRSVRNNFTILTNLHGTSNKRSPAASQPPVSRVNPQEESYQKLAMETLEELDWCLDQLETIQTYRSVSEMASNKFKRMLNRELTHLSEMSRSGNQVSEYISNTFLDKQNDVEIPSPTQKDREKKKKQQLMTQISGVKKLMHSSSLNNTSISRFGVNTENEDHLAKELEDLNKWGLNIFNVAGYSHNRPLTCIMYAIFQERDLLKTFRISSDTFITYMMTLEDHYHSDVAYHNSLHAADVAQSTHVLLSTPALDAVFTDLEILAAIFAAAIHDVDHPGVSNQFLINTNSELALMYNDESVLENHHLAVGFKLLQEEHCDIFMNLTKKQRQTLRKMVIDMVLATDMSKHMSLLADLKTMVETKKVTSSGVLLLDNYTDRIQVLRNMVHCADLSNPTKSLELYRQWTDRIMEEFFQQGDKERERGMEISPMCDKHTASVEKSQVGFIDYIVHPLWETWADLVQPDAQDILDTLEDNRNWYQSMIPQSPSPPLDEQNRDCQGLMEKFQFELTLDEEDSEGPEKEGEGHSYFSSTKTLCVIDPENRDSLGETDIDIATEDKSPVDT

As for `Cc1cc(SCC(=O)c2ccc(O)c(O)c2)n2nc(C)c(-c3ccccc3)c2n1`, the values for the IC50 in experiment [1] and in experiment [2] were 5 µM and 13 µM, respectively.

With `O=C1c2cccc3cccc(c23)C(=O)N1CCCC(=O)N(Cc1ccco1)C1CC1`, the IC50 in experiment [1] was 16 µM; in experiment [2] it was 41 µM. Moreover, the Ratio IC50 in experiment [3] amounted to 2.6.

As to `O=C(CCc1nc2ccccc2n(CCc2ccccc2)c1=O)N1CCCCC1`, the half-inhibitory concentration (IC50) in experiment [1] was 15 µM; in experiment [2], 54 µM. For the same compound, the Ratio IC50 in experiment [3] is 3.6.

Regarding `O=C(CCCSc1ncnc2sc(-c3ccccc3)cc12)N1CCOCC1`, the figures for the IC50 in experiment [1] and in experiment [2] were 14 µM and 12 µM, respectively.

As to `O=C(NCc1ccc(Cn2cncn2)cc1)c1ccc2[nH]c3c(c2c1)CCCC3`, the concentration for half-maximal inhibition (IC50) in experiment [1] came out at 68 µM; in experiment [2], 75 µM.

In the case of `CCCn1c(=O)n(C)c(=O)c2c(SCC(=O)c3ccc(Cl)cc3)nc(CC(C)C)nc21`, the half-inhibitory concentration (IC50) in experiment [1] was 26 µM; in experiment [2], 10 µM. Also, the Ratio IC50 in experiment [3] was found to be 0.4.
